In ChEMBL document CHEMBL1649301, “Polyamine transport as a target for treatment of Pneumocystis pneumonia” (Antimicrob Agents Chemother, 2009):
Activity calls are given as the source filed them. The calls are words filed in the database; no cut-off is given here.

Experiments:
[1] = Inhibition of polyamine transporter expressed in CHO cells; type: cell-based
[2] = Cytotoxicity against Sprague-Dawley rat alveolar macrophages assessed as cell viability at 0.4 mM after 3 hrs by trypan blue exclusion assay; type: cell-based, Macrophage; conditions: read-out: Activity
Method in brief: (§1)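 Alveolar macrophages from normal rats (10⁶ per well) were kept in serum-free DMEM with compound for 3 h. They were then stained with 0.4% trypan blue, and unstained viable cells were counted.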

Pneumocystis carinii [3] = experiment: Antimicrobial activity against Pneumocystis carinii infected in Sprague-Dawley rat assessed as reduction of organism burden in lungs at 0.5 mg/kg, intranasally every 2 days 28 days after infection for 21 days; type: functional, organism-based; design: dose 0.5 mg/kg
Method in brief: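 The dexamethasone-immunosuppressed, P. carinii-infected female Sprague-Dawley rats were dosed intranasally with 50 μl of a 1 mM solution every 2 days from infection day 28, for 21 days. Cysts were counted in paraffin lung sections stained with modified Grocott's methenamine silver, and burden was graded on a 0–4 scale.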

Pneumocystis carinii [4] = experiment: Antimicrobial activity against Pneumocystis carinii infected in Sprague-Dawley rat assessed as reduction of inflammatory cell infiltration at 0.5 mg/kg, intranasally every 2 days 28 days after infection for 21 days; type: functional, organism-based; design: dose 0.5 mg/kg
Method in brief: (§2)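 Female Sprague-Dawley rats (~120 g) were immunosuppressed with dexamethasone at 1.8 mg/liter in drinking water. After 1 week they received a transtracheal inoculum of 7.5 × 10⁶ trophic forms, plus penicillin i.m. weekly. From infection day 28, they were given 50 μl of a 1 mM solution intranasally every 2 days. After 21 days, lungs were fixed in 4% paraformaldehyde, and paraffin sections were H&E-stained and examined by light microscopy. Inflammation was graded 0–5.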

Pneumocystis carinii [5] = experiment: Antimicrobial activity against Pneumocystis carinii infected in Sprague-Dawley rat assessed as effect on alveolar structure at 0.5 mg/kg, intranasally every 2 days 28 days after infection for 21 days; type: functional, organism-based; design: dose 0.5 mg/kg; method in brief: as §2
[6] = Cytotoxicity against Sprague-Dawley rat alveolar macrophages assessed as cell viability at 2 mM after 3 hrs by trypan blue exclusion assay; type: cell-based, Macrophage; conditions: for Activity: macrophage, 3 h, 2000 µM; method in brief: as §1
CHO-MG = experiment: Inhibition of polyamine uptake in CHO-MG cells; type: functional, cell-based; conditions: Cricetulus griseus
Pneumocystis carinii [7] = experiment: Antimicrobial activity against Pneumocystis carinii infected in Sprague-Dawley rat assessed as increase of host survival time at 0.5 mg/kg, intranasally every 2 days 28 days after infection; type: functional
Method in brief: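 Female Sprague-Dawley rats (~120 g) were immunosuppressed with dexamethasone 1.8 mg/liter in drinking water. One week later they were inoculated transtracheally with 7.5 × 10⁶ trophic forms, with weekly intramuscular penicillin. From infection day 28, rats received 50 μl of a 1 mM solution intranasally every 2 days (7–8 rats/group), alongside untreated infected and uninfected controls. Survival was followed to day 84 and compared by Kaplan-Meier/log-rank.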

Pneumocystis carinii [8] = experiment: Antimicrobial activity against Pneumocystis carinii infected in Sprague-Dawley rat assessed as reduction of number of apoptotic alveolar macrophages at 0.5 mg/kg, intranasally every 2 days 28 days after infection for 21 days; type: functional
Method in brief: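 Lung sections came from infected, dexamethasone-treated rats given 50 μl of 1 mM intranasally every 2 days for 21 days from day 28. Sections were digested with proteinase K (20 μg/ml, room temperature, 10 min), then TdT/fluorescein-12-dUTP labelled (37°C, 1 h) and DAPI-mounted. Apoptotic macrophage percentage was taken as TUNEL+/DAPI+ cells over 10 random 100× fields per slide.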

[9] = Ratio of IC50 for polyamine uptake in CHO-MG cells to IC50 for polyamine transporter expressed in CHO cells
Pneumocystis carinii [10] = experiment: Antimicrobial activity against Pneumocystis carinii infected in Sprague-Dawley rat assessed as effect on foamy exudates in alveoli at 0.5 mg/kg, intranasally every 2 days 28 days after infection for 21 days; type: functional, organism-based; design: dose 0.5 mg/kg; method in brief: as §2
Pneumocystis carinii [11] = experiment: Antimicrobial activity against Pneumocystis carinii infected in Sprague-Dawley rat assessed as increase of open alveolar space at 0.5 mg/kg, intranasally every 2 days 28 days after infection for 21 days; type: functional, organism-based; design: dose 0.5 mg/kg; method in brief: as §2
Pneumocystis carinii [12] = experiment: Antimicrobial activity against Pneumocystis carinii infected in Sprague-Dawley rat assessed as reduction of foamy exudates in alveoli at 0.5 mg/kg, intranasally every 2 days 28 days after infection for 21 days; type: functional, organism-based; design: dose 0.5 mg/kg; method in brief: as §2
Pneumocystis carinii [13] = experiment: Antimicrobial activity against Pneumocystis carinii infected in Sprague-Dawley rat assessed as reduction of inflammation at 0.5 mg/kg, intranasally every 2 days 28 days after infection for 21 days; type: functional, organism-based; design: dose 0.5 mg/kg; method in brief: as §2
Pneumocystis carinii [14] = experiment: Antimicrobial activity against Pneumocystis carinii infected in Sprague-Dawley rat assessed as reduction of alveolar septum thickness at 0.5 mg/kg, intranasally every 2 days 28 days after infection for 21 days; type: functional, organism-based; design: dose 0.5 mg/kg; method in brief: as §2

Structure (SMILES) | IC50 [1] | viability at 3 h, 400 µM [2] | Activity (Pneumocystis carinii [3]) | Activity (Pneumocystis carinii [4]) | Activity (Pneumocystis carinii [5]) | Activity [6] | IC50 (CHO-MG) | Survival (Pneumocystis carinii [7]) | Activity (Pneumocystis carinii [8]) | Ratio IC50 [9] | Activity (Pneumocystis carinii [10]) | viability at 3 h, 2000 µM ([6]; Sprague-Dawley, alveolar macrophages, read-out: Activity) | Activity (Pneumocystis carinii [11]) | Activity (Pneumocystis carinii [12]) | Activity (Pneumocystis carinii [13]) | Activity (Pneumocystis carinii [14])
Cl.NCCCCNCCCCNCc1ccc(CNCCCCNCCCCN)cc1 | 74 nM | – | Active | Active | inactive | Non-toxic | 50.2 µM | 84 days | inactive | 677 | inactive | – | – | – | – | –
Cl.Cl.NCCCCNCc1c2ccccc2cc2ccccc12 | 7700 nM | < 16% | – | – | – | – | – | – | – | 1 | – | – | – | – | – | –
Cl.NCCCCNCCCCNCc1c2ccccc2c(CNCCCCNCCCCN)c2ccccc12 | 45 nM | – | Active | – | – | Non-toxic | > 100 µM | 84 days | 80% | >2222 | – | – | Active | Active | Active | Active

Continued, in another order:

IC50 [1] | Structure (SMILES) | viability at 3 h, 400 µM [2] | Activity (Pneumocystis carinii [3]) | Activity (Pneumocystis carinii [4]) | Activity (Pneumocystis carinii [5]) | Activity [6] | IC50 (CHO-MG) | Survival (Pneumocystis carinii [7]) | Activity (Pneumocystis carinii [8]) | Ratio IC50 [9] | Activity (Pneumocystis carinii [10]) | viability at 3 h, 2000 µM ([6]; Sprague-Dawley, alveolar macrophages, read-out: Activity) | Activity (Pneumocystis carinii [11]) | Activity (Pneumocystis carinii [12]) | Activity (Pneumocystis carinii [13]) | Activity (Pneumocystis carinii [14])
450 nM | NCCCCNCCCCNCc1c2ccccc2cc2ccccc12 | < 16% | – | – | – | – | – | – | – | – | – | – | – | – | – | –
10600 nM | NCCCCNCCCCNCCCCNCc1c2ccccc2cc2ccccc12 | 88% | – | – | – | – | 33.2 µM | – | – | – | – | 42% | – | – | – | –
